Measured values reported in article PMC7323501 (Inorganic chemistry, 2019).
Like-named read-outs stand apart in the source and are kept apart here.

What was measured:
[1] = CCA assay: copper/ascorbate redox cycling, hydroxyl radical production; conditions: 1 equiv (10 μM) vs copper(II) 10 μM, ascorbate 300 μM, CCA 100 μM, pH 7.4
Method in brief: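 Cu(II)/ascorbate hydroxyl-radical model in PBS (pH 7.4) with Desferal (1 μM); CuSO4 in water. Addition order is buffer, CCA (100 μM), Desferal, test compound (0.5 equiv = 5 μM or 1 equiv = 10 μM), Cu(II) (10 μM), then ascorbate (300 μM). The read-out is 7-hydroxy-CCA fluorescence (λex 395 nm, λem 450 nm). Triplicate.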

[2] = DPPH radical scavenging assay; conditions: 1–1500 μM, MeOH, 30 min, n = 3
Method in brief: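 Test compound stocks (5 mM, MeOH) were diluted and mixed 1:1 with DPPH stock (150 μM in MeOH), giving final compound 1–1500 μM. Plates were incubated 30 min in the dark at room temperature and read at 516 nm. BHT served as reference antioxidant, and DPPH plus MeOH as the control. Each concentration was run in triplicate, with results normalised to control as % DPPH quenched.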

[3] = cited from earlier work
[4] = previously shown; cited from earlier work
[5] = ABTS radical reactivity
[6] = test system: Nrf2 pathway; conditions: human blood–brain barrier CMEC/D3 cells; cited from earlier work
[7] = test system: HT-22 cells; experiment: Cytoprotection against H2O2 in HT-22 cells, WST-8 assay; assay type: cell-based, mouse; conditions: then 600 μM H2O2 4 h
Method in brief: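 HT-22 cells were pretreated with or without test compound (0.1–100 μM) for 24 h, then exposed to 600 μM H2O2 for 4 h. Viability was read by WST-8 reduction (2 h incubation, A450). Values are mean ± SD, n = 6, and significance was tested against the H2O2-only group.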

[8] = test system: Nrf2; experiment: Nrf2 expression by Western blot in HT-22 cells; assay type: cell-based, mouse; conditions: HT-22, 1 μM, 24 h

**Q.** For `CCN(CC)Cc1cccc(CN(CC)CC)n1` [2,6-bis[(diethylamino)methyl]pyridine], which “inhibition of CCA conversion to fluorescent hydroxy-CCA” value [1] is on record?
**A.** Its value is “failed to give any indication of the prevention of copper redox cycling”.

**Q.** With `Cc1cc(C(C)(C)C)c(O)c(C(C)(C)C)c1` [BHT, 2,6-Di-tert-butyl-4-methylphenol, reference compound] as the compound, how does the “DPPH^• radical scavenging response” value [2] read?
**A.** The value was “rapid decrease in the DPPH^• absorbance band”.

**Q.** What does the source list for `c1cc2nc(c1)CNCCNCCNC2` [L1]?
**A.** log K1^H ([3]; I = 0.15 M NaCl, T = 298 K): 11.37; log K2^H ([3]; I = 0.15 M NaCl, T = 298 K): 8.22; log K3^H ([3]; I = 0.15 M NaCl, T = 298 K): 1.61; pI ([3]; I = 0.15 M NaCl, T = 298 K): >11.37; DPPH^• radical scavenging activity [4]: lack of radical scavenging activity

**Q.** What does the source list for `Oc1cc2nc(c1)CNCCNCCNC2` [L2]?
**A.** reactivity with ABTS [5]: little to no reactivity; log K1^H ([3]; I = 0.15 M NaCl, T = 298 K): 11.56; log K2^H ([3]; I = 0.15 M NaCl, T = 298 K): 9.05; log K3^H ([3]; I = 0.15 M NaCl, T = 298 K): 5.45; log K4^H ([3]; I = 0.15 M NaCl, T = 298 K): 1.68; pI ([3]; I = 0.15 M NaCl, T = 298 K): 10.31; Nrf2 pathway activation [6]: could activate the Nrf2 pathway; cell viability after H2O2 ([7]; HT-22, 1 μM pretreatment 24 h, mean ± SD, n = 6): 70.1 ± 9.8%; cell viability after H2O2 ([7]; HT-22, 0.1, 10 and 100 μM pretreatment 24 h): did not improve the cell viability; expression level of Nrf2 [8]: significantly increase the expression level of Nrf2; DPPH^• radical scavenging response [2]: strong response

**Q.** Which “log K1^H” value ([3]; I = 0.15 M NaClO4) does the source give for `C1CNCCNCCNCCN1` [cyclen, reference compound] here?
**A.** Its value is 10.66.

**Q.** What about the “log K2^H” value ([3]; I = 0.15 M NaClO4) of the same compound?
**A.** The value was 9.69.

**Q.** And the “log K3^H” value ([3]; I = 0.15 M NaClO4)?
**A.** Its value is 1.41.

**Q.** And the pI ([3]; I = 0.15 M NaClO4)?
**A.** Its pI is > 10.66.
